Data as given in ChEMBL document CHEMBL3822416, “Design, Synthesis, and Structure-Activity Relationship Study of Novel Indole-2-carboxamide Derivatives as Anti-inflammatory Agents for the Treatment of Sepsis” (J Med Chem, 2016).
pIC50: −log10 of the molar value. Calls of active or inactive are those of the source. The calls are words filed in the database; no cut-off is given here.

Key:
RAW264.7 [1] = experiment: Inhibition of LPS-induced IL6 production in mouse RAW264.7 cells at 10 uM preincubated for 30 mins prior to LPS challenge measured after 24 hrs by ELISA; assay type: functional
Summary of the method: (§1)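 RAW 264.7 cells (ATCC) were grown in DMEM with 10% FBS and penicillin/streptomycin at 37 °C, 5% CO2. Cells were seeded at 400,000/well and incubated for 24 h, pretreated with compound for 30 min, then given 0.5 µg/mL LPS for 24 h. Medium TNF-α or IL-6 was measured by ELISA and normalized to total protein of viable cell pellets.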

RAW264.7 [2] = experiment: Inhibition of LPS-induced TNF-alpha production in mouse RAW264.7 cells at 10 uM preincubated for 30 mins prior to LPS challenge measured after 24 hrs by ELISA; assay type: functional; summary of the method: as §1
RAW264.7 [3] = experiment: Inhibition of LPS-induced IL6 production in mouse RAW264.7 cells preincubated for 30 mins prior to LPS challenge measured after 24 hrs by ELISA; assay type: functional, cell-based; conditions: for pIC50: Mus musculus, RAW264.7, read-out: IC50; summary of the method: as §1
RAW264.7 [4] = experiment: Inhibition of LPS-induced TNF-alpha production in mouse RAW264.7 cells preincubated for 30 mins prior to LPS challenge measured after 24 hrs by ELISA; assay type: functional, cell-based; conditions: for pIC50: Mus musculus, RAW264.7, read-out: IC50; summary of the method: as §1
Mus musculus [5] = experiment: Antiinflammatory activity in LPS-induced C57BL/6 mouse sepsis model assessed as inhibition of neutrophils infiltration in lung by measuring MPO activity at 10 mg/kg, iv administered 15 mins prior to LPS challenge measured after 6 hrs in presence of O-dianisidine dihydrochloride relative to control; assay type: functional, organism-based
Summary of the method: (§2)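 Mice were given 10 mg/kg iv 15 min before 20 mg/kg LPS or without LPS; saline served as control, and animals were killed 6 h later. Lung supernatants were incubated with 0.01% H2O2 and O-dianisidine dihydrochloride 0.167 mg/mL for 30 min, with absorbance change at 460 nm. One unit degrades 1 µmol peroxide/min at 37 °C; values are expressed as units/g lung.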

Mus musculus [6] = experiment: Decrease in MPO activity in C57BL/6 mouse lung at 10 mg/kg, iv after 6 hrs in presence of O-dianisidine dihydrochloride relative to control; assay type: ADME, organism-based; conditions: in vivo; summary of the method: as §2
Mus musculus [7] = experiment: Antiinflammatory activity in LPS-induced C57BL/6 mouse sepsis model assessed as reduction in airspace inflammation in lung at 10 mg/kg, iv administered 15 mins prior to LPS challenge measured after 6 hrs by hematoxylin and eosin staining; assay type: functional, organism-based
Summary of the method: (§3)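 Male C57BL/6 mice (18-22 g), randomized into groups. Compound at 10 mg/kg was given by tail-vein injection 15 min before LPS 20 mg/kg; controls received saline. Animals were sacrificed 6 h after LPS. Lung was fixed in 4% paraformaldehyde, paraffin-embedded, cut at 5 µm and H&E stained. A pathologist, blinded, scored alveolar congestion, hemorrhage, neutrophil infiltration and alveolar wall thickness/hyaline membrane.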

Mus musculus [8] = experiment: Antiinflammatory activity in LPS-induced C57BL/6 mouse sepsis model assessed as decrease in pulmonary lobule structural changes at 10 mg/kg, iv administered 15 mins prior to LPS challenge measured after 6 hrs by hematoxylin and eosin staining; assay type: functional, organism-based; summary of the method: as §3
Mus musculus [9] = experiment: Antiinflammatory activity in LPS-induced C57BL/6 mouse sepsis model assessed as inhibition of macrophage infiltration in lung at 10 mg/kg, iv administered 15 mins prior to LPS challenge measured after 6 hrs by F4/80 and hematoxylin-staining based microscopy; assay type: functional, organism-based
Summary of the method: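 C57BL/6 males were dosed with 10 mg/kg iv (tail vein) 15 min before 20 mg/kg LPS and sacrificed 6 h later. Paraffin lung sections had antigen retrieval by pressure cooker in 10 mM citrate pH 6.5, then H2O2, 5% BSA block, anti-F4/80 overnight at 4 °C, HRP secondary, DAB and hematoxylin counterstain. The % F4/80-positive cells was counted in 10 random 200× fields per section.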

Mus musculus [10] = experiment: Downregulation of TNF-alpha mRNA level in lung of LPS-induced C57BL/6 mouse sepsis model at 10 mg/kg, iv administered 15 mins prior to LPS challenge measured after 6 hrs by RT-qPCR analysis; assay type: functional, organism-based
Summary of the method: (§4)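 Male C57BL/6 mice were given 10 mg/kg by tail-vein injection 15 min before 20 mg/kg LPS and killed after 6 h; lungs were harvested. RNA was extracted with TRIZOL and quantified by real-time quantitative PCR as relative mRNA amount.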

Mus musculus [11] = experiment: Downregulation of IL-6 mRNA level in lung of LPS-induced C57BL/6 mouse sepsis model at 10 mg/kg, iv administered 15 mins prior to LPS challenge measured after 6 hrs by RT-qPCR analysis; assay type: functional, organism-based; summary of the method: as §4
Mus musculus [12] = experiment: Downregulation of IL-12 mRNA level in lung of LPS-induced C57BL/6 mouse sepsis model at 10 mg/kg, iv administered 15 mins prior to LPS challenge measured after 6 hrs by RT-qPCR analysis; assay type: functional, organism-based; summary of the method: as §4
Mus musculus [13] = experiment: Downregulation of IL-33 mRNA level in lung of LPS-induced C57BL/6 mouse sepsis model at 10 mg/kg, iv administered 15 mins prior to LPS challenge measured after 6 hrs by RT-qPCR analysis; assay type: functional, organism-based; summary of the method: as §4
Mus musculus [14] = experiment: Downregulation of IL-1beta mRNA level in lung of LPS-induced C57BL/6 mouse sepsis model at 10 mg/kg, iv administered 15 mins prior to LPS challenge measured after 6 hrs by RT-qPCR analysis; assay type: functional, organism-based; summary of the method: as §4
Mus musculus [15] = experiment: Downregulation of COX2 mRNA level in lung of LPS-induced C57BL/6 mouse sepsis model at 10 mg/kg, iv administered 15 mins prior to LPS challenge measured after 6 hrs by RT-qPCR analysis; assay type: functional, organism-based; summary of the method: as §4

SMILES	inhibition at 10 µM (RAW264.7 [1]) [%]	inhibition at 10 µM (RAW264.7 [2]) [%]	other results
CN1CCN(c2ccc(NC(=O)c3cc4cc([N+](=O)[O-])ccc4n3C)cc2)CC1	87.2	16	–
COc1ccc(NC(=O)c2cc3cc([N+](=O)[O-])ccc3[nH]2)cc1	52.8	8.17	–
CN1CCN(c2ccc(NC(=O)c3cc4cc([N+](=O)[O-])ccc4n3Cc3ccc(C(F)(F)F)cc3)cc2)CC1	98.7	75.1	pIC50 (RAW264.7 [3]): 5.29; pIC50 (RAW264.7 [4]): 5.56
O=C(NCCc1ccccc1)c1cc2cc([N+](=O)[O-])ccc2[nH]1	8.71	2.58	–
CCCn1c(-c2c[nH]c3ncccc23)nc2ccc(N3CCN(C)CC3)nc21	69.5	67.3	inhibition (Mus musculus [5]): Active; Activity (Mus musculus [6]): Non-toxic; Activity (Mus musculus [7]): Active; Activity (Mus musculus [8]): Active; inhibition (Mus musculus [9]): Active; Activity (Mus musculus [10]): Active; Activity (Mus musculus [11]): Active; Activity (Mus musculus [12]): Active; Activity (Mus musculus [13]): Active; Activity (Mus musculus [14]): inactive; Activity (Mus musculus [15]): inactive
O=C(Nc1ccc(OCc2cc(F)cc(F)c2)cc1)c1cc2cc([N+](=O)[O-])ccc2[nH]1	11.2	–	inhibition (RAW264.7 [2]): inactive
O=C(Nc1ccc(OCc2c(Cl)cccc2Cl)c(Cl)c1)c1cc2cc([N+](=O)[O-])ccc2[nH]1	29.8	–	inhibition (RAW264.7 [2]): inactive
O=C(Nc1ccc(OCc2ccccc2)c(Cl)c1)c1cc2cc([N+](=O)[O-])ccc2[nH]1	21.5	–	inhibition (RAW264.7 [2]): inactive
O=C(Nc1ccc(OCc2cccc(F)c2)c(Cl)c1)c1cc2cc([N+](=O)[O-])ccc2[nH]1	–	–	inhibition (RAW264.7 [1]): inactive; inhibition (RAW264.7 [2]): inactive
COc1ccc(Cn2c(C(=O)Nc3ccc(N4CCN(C)CC4)cc3)cc3cc([N+](=O)[O-])ccc32)cc1	64.3	41.4	–
CN1CCN(c2ccc(NC(=O)c3cc4cc(NC(=O)CCl)ccc4n3Cc3ccc(C(F)(F)F)cc3)cc2)CC1	–	–	pIC50 (RAW264.7 [3]): 5.52; pIC50 (RAW264.7 [4]): 5.22
O=C(Nc1ccc(OCc2cccc(F)c2)cc1)c1cc2cc([N+](=O)[O-])ccc2[nH]1	4.42	–	inhibition (RAW264.7 [2]): inactive
CN1CCN(c2ccc(NC(=O)c3cc4cc(N)ccc4n3Cc3ccc(C(F)(F)F)cc3)cc2)CC1	–	–	IC50 (RAW264.7 [3]; raw264.7): Not Active; IC50 (RAW264.7 [4]; raw264.7): Not Active
COc1cccc(COc2ccc(NC(=O)c3cc4cc([N+](=O)[O-])ccc4[nH]3)cc2Cl)c1	21.9	–	inhibition (RAW264.7 [2]): inactive
O=C(Nc1ccc(OCc2ccc(C(F)(F)F)cc2)c(Cl)c1)c1cc2cc([N+](=O)[O-])ccc2[nH]1	29.2	–	inhibition (RAW264.7 [2]): inactive
CN1CCN(c2ccc(NC(=O)c3cc4cc([N+](=O)[O-])ccc4n3Cc3cccc(F)c3)cc2)CC1	86.4	22.8	–
COc1ccc2c(c1)c(CC(=O)O)c(C)n2C(=O)c1ccc(Cl)cc1 [INDOMETHACIN]	53.6	24.1	–
O=C(Nc1ccccc1)c1cc2cc([N+](=O)[O-])ccc2[nH]1	49.6	17.5	–
CN1CCN(c2ccc(NC(=O)c3cc4cc([N+](=O)[O-])ccc4n3Cc3c(Cl)cccc3Cl)cc2)CC1	93.3	52.7	–

SMILES	inhibition at 10 µM (RAW264.7 [1]) [%]	inhibition at 10 µM (RAW264.7 [2]) [%]	other results
CN1CCN(c2ccc(NC(=O)c3cc4cc(NS(C)(=O)=O)ccc4n3Cc3ccc(C(F)(F)F)cc3)cc2)CC1	–	–	pIC50 (RAW264.7 [3]): 5.31; pIC50 (RAW264.7 [4]): 5.71
C=CCn1c(C(=O)Nc2ccc(N3CCN(C)CC3)cc2)cc2cc([N+](=O)[O-])ccc21	58.2	12.7	–
O=C(Nc1ccc(N2CCOCC2)cc1)c1cc2cc([N+](=O)[O-])ccc2[nH]1	38	18	–
CN1CCN(c2ccc(NC(=O)c3cc4cc([N+](=O)[O-])ccc4n3Cc3ccc(Cl)cc3)cc2)CC1	97.2	67	–
COc1cc(NC(=O)c2cc3cc([N+](=O)[O-])ccc3[nH]2)cc(OC)c1OC	62.3	45.8	–
COc1cc(NC(=O)c2cc3cc([N+](=O)[O-])ccc3[nH]2)cc(OC)c1	31.3	17.2	–
C=CC(=O)Nc1ccc2c(c1)cc(C(=O)Nc1ccc(N3CCN(C)CC3)cc1)n2Cc1ccc(C(F)(F)F)cc1	–	–	pIC50 (RAW264.7 [3]): 5.20; pIC50 (RAW264.7 [4]): 5.98
CCC(=O)Nc1ccc2c(c1)cc(C(=O)Nc1ccc(N3CCN(C)CC3)cc1)n2Cc1ccc(C(F)(F)F)cc1	–	–	pIC50 (RAW264.7 [3]): 5.48; pIC50 (RAW264.7 [4]): 5.39
O=C(Nc1ccc(OCc2ccc(Cl)cc2)cc1)c1cc2cc([N+](=O)[O-])ccc2[nH]1	4.28	–	inhibition (RAW264.7 [2]): inactive
Cc1cc2cc(NC(=O)c3cc4cc([N+](=O)[O-])ccc4[nH]3)ccc2[nH]1	37	7.53	–
Cc1ccc(C)c(COc2ccc(NC(=O)c3cc4cc([N+](=O)[O-])ccc4[nH]3)cc2Cl)c1	24.9	2.89	–
CN1CCN(c2ccc(NC(=O)c3cc4cc([N+](=O)[O-])ccc4[nH]3)cc2)CC1	91	62.5	–
COc1ccc(CCNC(=O)c2cc3cc([N+](=O)[O-])ccc3[nH]2)cc1	11.8	9.75	–
CCOc1ccc(NC(=O)c2cc3cc([N+](=O)[O-])ccc3[nH]2)cc1	41.1	33.8	–
COc1ccc(COc2ccc(NC(=O)c3cc4cc([N+](=O)[O-])ccc4[nH]3)cc2Cl)cc1	24.8	–	inhibition (RAW264.7 [2]): inactive
COc1cc(COc2ccc(NC(=O)c3cc4cc([N+](=O)[O-])ccc4[nH]3)cc2Cl)cc(OC)c1	29	7.67	–
Cc1ccc(COc2ccc(NC(=O)c3cc4cc([N+](=O)[O-])ccc4[nH]3)cc2)cc1	1.98	–	inhibition (RAW264.7 [2]): inactive
CN1CCN(c2ccc(NC(=O)c3cc4cc([N+](=O)[O-])ccc4n3Cc3ccc(Br)cc3)cc2)CC1	93	31.1	–
CC(C)=CCOc1ccc(NC(=O)c2cc3cc([N+](=O)[O-])ccc3[nH]2)cc1	56.5	38.6	–
